Test results taken from ChEMBL document CHEMBL1122883, “An interdisciplinary approach to the design of new structures active at the beta-adrenergic receptor. Aliphatic oxime ether derivatives” (J Med Chem, 1985).

Columns and labels:
[1] = molecular target: Beta-2 adrenergic receptor (Cavia porcellus, UniProt Q8K4Z4); assay: Antagonistic activity against beta-2 adrenergic receptor on isolated guinea pig tracheal strips; format: functional, tissue-based, Trachea; conditions: read-out: pA2 (converted)
Chain of Beta-2 adrenergic receptor (Q8K4Z4 whole entry): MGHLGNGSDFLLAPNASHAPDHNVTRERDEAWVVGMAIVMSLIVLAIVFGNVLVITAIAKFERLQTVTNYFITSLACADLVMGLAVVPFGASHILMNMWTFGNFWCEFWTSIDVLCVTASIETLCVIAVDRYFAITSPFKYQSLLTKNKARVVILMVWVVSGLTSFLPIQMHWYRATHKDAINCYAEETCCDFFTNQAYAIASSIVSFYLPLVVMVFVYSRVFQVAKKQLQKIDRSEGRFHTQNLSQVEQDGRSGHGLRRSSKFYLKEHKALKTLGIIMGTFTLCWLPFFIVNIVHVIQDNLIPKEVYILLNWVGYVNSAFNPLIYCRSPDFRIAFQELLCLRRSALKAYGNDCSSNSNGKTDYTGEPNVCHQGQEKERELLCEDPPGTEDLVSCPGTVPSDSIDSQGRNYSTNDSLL
Outline: (§1)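 Tracheal strips from male adult guinea pigs (300–350 g) in Krebs–Henseleit with ascorbic acid (0.1 mg/mL) and phentolamine (0.1 μg/mL), 37 °C, 95% O2–5% CO2. Strips were under 0.5 g tension, stabilized 30 min, and given steady tone with carbachol 5 × 10^-7 M. Isotonic recording. Agonist dose–response curves to noradrenaline and isoprenaline were run before and after 20 min antagonist contact.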

[2] = molecular target: Beta-1 adrenergic receptor (Cavia porcellus) (UniProt B0FL73); assay: Specific antagonistic activity difference against beta-1 adrenergic receptor of isolated guinea pig atria; format: functional
Chain of Beta-1 adrenergic receptor (Cavia porcellus) (B0FL73 1-467): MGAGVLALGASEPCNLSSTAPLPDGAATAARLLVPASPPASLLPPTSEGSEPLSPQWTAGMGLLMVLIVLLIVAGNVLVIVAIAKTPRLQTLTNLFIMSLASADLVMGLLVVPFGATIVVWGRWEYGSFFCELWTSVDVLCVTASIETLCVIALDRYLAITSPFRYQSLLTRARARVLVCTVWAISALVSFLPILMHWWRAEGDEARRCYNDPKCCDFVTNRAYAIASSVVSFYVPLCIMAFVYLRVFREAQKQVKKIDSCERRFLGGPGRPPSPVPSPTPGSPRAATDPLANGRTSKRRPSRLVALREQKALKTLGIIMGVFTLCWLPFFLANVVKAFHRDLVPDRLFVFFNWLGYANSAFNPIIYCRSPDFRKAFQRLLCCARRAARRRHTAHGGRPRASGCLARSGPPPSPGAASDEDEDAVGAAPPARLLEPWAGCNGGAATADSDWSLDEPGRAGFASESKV

[3] = molecular target: Beta-2 adrenergic receptor (Cavia porcellus) (UniProt Q8K4Z4); assay: Antagonistic activity against beta-2 adrenergic receptor of isolated guinea pig tracheal strips; format: functional, tissue-based; conditions: Trachea; outline: as §1
Chain of Beta-2 adrenergic receptor (Cavia porcellus) (Q8K4Z4 whole entry, looked up): as the sequence (Q8K4Z4 whole entry) above

[4] = molecular target: Beta-2 adrenergic receptor (Cavia porcellus) (UniProt Q8K4Z4); assay: Specific antagonistic activity difference against beta-2 adrenergic receptor of isolated guinea pig tracheal strips; format: functional
[5] = molecular target: Beta-1 adrenergic receptor (Cavia porcellus, UniProt B0FL73); assay: (§2) Antagonistic activity against beta-1 adrenergic receptor of isolated guinea pig atria; format: functional; conditions: read-out: pA2 (converted)
Chain of Beta-1 adrenergic receptor (B0FL73 whole entry): as the sequence (B0FL73 1-467) above
Outline: (§3)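 Antagonism was assessed from dose–response curves to noradrenaline and isoprenaline obtained before and after a 20 min contact period with the test antagonist. Each agonist was allowed to act until maximal response.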

[6] = molecular target: Beta-1 adrenergic receptor (Cavia porcellus) (UniProt B0FL73); assay: as §2; format: functional; outline: as §3
[7] = molecular target: Beta-1 adrenergic receptor (Cavia porcellus) (UniProt B0FL73)
[8] = molecular target: Beta-1 adrenergic receptor (Cavia porcellus) (UniProt B0FL73); assay: […] activity against beta-1 adrenergic receptor on isolated guinea pig atria; format: functional; outline: as §3
[9] = molecular target: Beta-1 adrenergic receptor (Cavia porcellus) (UniProt B0FL73); assay: Stimulating activity against beta-1
Outline: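 Agonist given until maximal response was reached, building dose–response curves. Affinity expressed as pD2, calculated by the Ariëns–Van Rossum method.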

Kb [1] [nM] | pA2 - pA10 [2] | pA10 [3] | pA2 - pA10 [4] | Kb [5] [µM] | pA10 [6] | pD2 [7] | pD2 [8] | pD2 [9] | SMILES
174 | 0.69 | 5.88 | 0.88 | 53.7 | 3.58 |  |  |  | CC(C)(C)NCC(O)CON=C1CCCC1 (centres undefined)
10.5 | 0.71 | 7.14 | 0.84 | 1.26 | 5.19 |  |  |  | CCC(CC)=NOCC(O)CNC(C)(C)C (centres undefined)
38.9 | 0.78 | 6.81 | 0.6 | 8.32 | 4.3 |  |  |  | CC(C)(C)NCC(O)CON=C1CCCCC1 (centres undefined)
155 | 0.8 | 6.09 | 0.71 | 24.5 | 3.81 |  |  |  | CC(C)NCC(O)CON=C1CCCC1 (centres undefined)
72.4 | 0.82 | 6.64 | 0.5 | 20 | 3.88 |  |  |  | CC(C)NCC(O)CON=C1CCCCC1 (centres undefined)
22.9 | 0.9 | 6.82 | 0.82 | 14.5 | 3.94 |  |  | 6.12 | CC(C)C(=NOCC(O)CNC(C)(C)C)C(C)C (centres undefined)

Continued, compound first:

SMILES | Kb [1] [nM] | pA2 - pA10 [2] | pA10 [3] | pA2 - pA10 [4] | Kb [5] [µM] | pA10 [6] | pD2 [7] | pD2 [8] | pD2 [9]
COc1ccc(OC)c(C(O)C(C)NC(C)(C)C)c1 (centres undefined) [BUTOXAMINE] | 129 | 0.37 | 5.96 | 0.93 | 44.7 | 3.98 |  |  | 
CCCC(CCC)=NOCC(O)CNC(C)C (centres undefined) | 6.31 | 0.55 | 7.49 | 0.714 | 20.9 | 4.13 |  |  | 
CCC(CC)=NOCC(O)CNC(C)C (centres undefined) | 4.17 | 0.78 | 7.57 | 0.81 | 0.955 | 5.24 |  |  | 
CC(C)NCC(O)CON=C(C(C)C)C(C)C (centres undefined) | 3.02 | 0.89 | 7.62 | 0.9 | 17 | 3.88 | 6.08 |  | 
CCCC(CCC)=NOCC(O)CNC(C)(C)C (centres undefined) | 2.4 | 0.85 | 7.93 | 0.69 | 4.68 | 4.48 |  |  | 
OCc1ccc(O)c(O)c1 |  |  |  |  |  |  |  | 8.44 | 
